Source: PubChem
Compounds with a hit are over-represented: about 3.5% of the library has one in this group of screens.
RGS4 inh: RGS4 inhibitors, primary screen, cell-based, HEK293 M3R inducible RGS4, calcium flux; Regulator of G-protein signaling 4 (Homo sapiens), P49798; Fluo-4 calcium flux; hits give high values; triggered by carbachol at its EC20; B-score at 10 µM; 0.45% of 310,000 active; AID 463165, 2010;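 active = B-score, a plate-corrected calcium signal, over three deviations above library mean, with baseline fluorescence within five deviations of library mean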;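 also: RGS4 expression induced by doxycycline in cells with stable M3 receptor; B-score is computed from the integrated fluorescence ratio over baseline after carbachol; higher B-score means a larger calcium signal and so more RGS4 inhibition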
Target sequence (P49798 whole entry, looked up): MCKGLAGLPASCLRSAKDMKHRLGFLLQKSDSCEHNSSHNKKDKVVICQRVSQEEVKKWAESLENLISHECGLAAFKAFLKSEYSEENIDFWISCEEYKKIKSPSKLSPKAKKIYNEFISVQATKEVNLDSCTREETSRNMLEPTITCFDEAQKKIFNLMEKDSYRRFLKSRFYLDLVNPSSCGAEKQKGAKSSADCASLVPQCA
RGS4 pot: RGS4 potentiators or activators, primary screen, cell-based, HEK293 M3R inducible RGS4, calcium flux; carbachol calcium flux Fluo4; hits give low values; B-score at 10 µM; 0.92% of 310,000 active; AID 463111, 2010;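 active = B-score of the integrated calcium signal more than 4 SD below the library mean, with starting fluorescence not abnormally high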;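 also: negative B-score means reduced calcium response which marks RGS4 activation or potentiation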
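Material: M3R-expressing HEK293 line, RGS4 induced by doxycycline | Schedule: Overnight RGS4 induction, 30 min dye load 37 °C, 20 min compound RT | Measured by: Fluo4 fluorescence kinetic imaging of calcium | Read-out: Integrated calcium ratio converted to B score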
MrgX1 antag: antagonists of human MrgX1 receptor, primary screen, HEK293 cells, Fluo-4 calcium flux; BAM8-22 antagonism; hits give low values; B-score at 10 µM; 1.3% of 310,000 active;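 active = calcium-response B-score plate-corrected more than 3 library SD below zero, starting fluorescence within 5 deviations, no agonist response on first addition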;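 also: peak minus trough fluorescence over baseline after final BAM8-22 challenge near maximal dose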
Target sequence (Q96LB2 whole entry, looked up): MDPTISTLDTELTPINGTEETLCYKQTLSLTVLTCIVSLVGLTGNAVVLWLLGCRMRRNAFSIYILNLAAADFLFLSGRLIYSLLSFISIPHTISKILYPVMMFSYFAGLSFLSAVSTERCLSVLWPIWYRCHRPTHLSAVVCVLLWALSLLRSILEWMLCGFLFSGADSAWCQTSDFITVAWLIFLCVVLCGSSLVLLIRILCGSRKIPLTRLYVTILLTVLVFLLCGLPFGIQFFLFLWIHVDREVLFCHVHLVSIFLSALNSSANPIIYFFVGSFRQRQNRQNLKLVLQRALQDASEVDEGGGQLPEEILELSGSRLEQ
MrgX1 allo act: positive allosteric modulators of MrgX1, primary screen, HEK293 cells, Fluo-4 calcium flux. FDSS; hits give high values. B-score at 10 µM. Mas-related G-protein coupled receptor member X1 (Homo sapiens), Q96LB2. 0.63% of 310,000 active;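 active = plate-corrected calcium response at least 3 library SD above typical, normal starting fluorescence, not activating the receptor alone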;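 also: compound read alongside a low EC10 to EC30 dose of BAM8-22 agonist; peak minus trough fluorescence over baseline measured at the second addition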
MrgX1 agonist: agonists of human MrgX1 receptor, primary screen, HEK293 cells, Fluo-4 calcium flux; B-score at 10 µM; Fluo-4 calcium fluorescence, agonist mode; hits give high values; 0.44% of 310,000 active;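 active = calcium response B-score plate-corrected fluorescence ratio at least 3 library SD, with starting fluorescence B-score inside 5 SD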
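Test system: Stable human MrgX1 HEK293 cell line | Schedule: Overnight plating before 1 h dye loading | Read-out basis: Baseline-normalised fluorescence change ratio, B-scored | Detection: Kinetic calcium dye fluorescence, Fluo-4 NW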
Each line names hits and unclear results; the compound was inactive in the other large screens.

C[N+]1(CC#CC(O)(c2ccccc2)c2ccccc2)CCCC1	RGS4 pot -8.4
COc1ccc(NS(=O)(=O)c2cn(C)cn2)cc1	none
CCOc1ccccc1C(=O)Nc1cccc(-c2nnc(-c3ccccc3)o2)c1	RGS4 pot -7.2
Cc1ccc(S(=O)(=O)N2CCCCC2CCNC(=O)C(=O)Nc2ccccc2F)cc1 (stereo not given)	none
COc1ccc(CCNC(=O)CCCn2ncn3c(cc4occc43)c2=O)c(OC)c1	none
C#CCOCCOCCOCCNc1nc(N2CCN(C(=O)CCCCCCCCCCNC(=O)[C@H]([C@@H](C)CC)n3cc(CCCCN=C(N)N)nn3)CC2)nc(N2CCN(C(=O)CCCCCCCCCCNC(=O)[C@H](CO)n3cc(CCCCCN)nn3)CC2)n1	MrgX1 agonist 151 (no result: RGS4 inh, RGS4 pot)
C#CCOCCOCCOCCNc1nc(N2CCN(C(=O)CCCCCCCCCCNC(=O)[C@H](CCCCN)n3cc(C[C@@H](C)CC)nn3)CC2)nc(N2CCN(C(=O)CCCCCCCCCCNC(=O)[C@@H]([C@H](C)O)n3cc(C)nn3)CC2)n1	MrgX1 allo act 6.9 (no result: RGS4 inh, RGS4 pot)
CCOC(=O)c1ccc(Nc2ncccc2[N+](=O)[O-])cc1	MrgX1 antag -5.8
CCOc1cc(CNc2ccc(S(N)(=O)=O)cc2)cc(Cl)c1OC	none
Cc1ccc(-c2cn3nc(-c4ccccc4)c(-c4ccccc4)nc3n2)cc1	RGS4 pot -6.98
Cc1ccc(S(=O)(=O)N2CCN(Cc3cc(C(C)(C)C)ccc3O)CC2)cc1	none
CC(C)c1nc2c(c(=O)n(C)c(=O)n2C)n1C	none
COc1cc2c(cc1OC)C(C)N(C(=O)CCN1C(=O)C3C4C=CC(C4)C3C1=O)CC2 (stereo not given)	none (no result: RGS4 inh, RGS4 pot)
Cc1nn(-c2ccccc2)c(C)c1C(=O)NCc1ccccc1F	none
O=C(c1cc(-c2ccccc2Cl)nc2ccccc12)N1CCN(c2ccccc2O)CC1	RGS4 pot -7.6
CC(=O)c1cccc(NC(=O)NC2CC(=O)N(c3ccc4c(c3)OCCO4)C2)c1 (stereo not given)	none
Cc1onc(-c2ccccc2)c1C(=O)NNC(=S)NC(=O)/C=C/c1cccs1	MrgX1 agonist 58.1
O=C(NNC(=S)NC(=O)c1ccccc1[N+](=O)[O-])c1ccccc1O	none
CCCCCn1c(SCc2ccncc2)nc2cc(C(=O)NCc3ccco3)ccc2c1=O	RGS4 pot -8.03
COc1cc(C(=O)NCCOc2cccc(C)c2)c(Br)c(OC)c1OC	RGS4 pot -7.2
CCOC(=O)c1ccc(NC(=S)N2CCC(O)CC2)cc1	none
Cc1cccc(C)c1C(OCCN(C)C)C1CCCCC1 (stereo not given)	RGS4 pot -7.4
Cc1cc(Br)ccc1OCCn1ccnc1	none
Cc1nc(-c2ccc(F)cc2)c(CC(=O)Nc2ccc(C)c(S(=O)(=O)N3CCOCC3)c2)s1	none
COCCCNC(=O)c1cc2cc3cc(OC)ccc3nc2o1	none
Cn1c(-c2cccc([N+](=O)[O-])c2)cnc1NCc1cccc([N+](=O)[O-])c1	none
O=C(Nc1cccc(C(F)(F)F)c1)c1ccc2nc(-c3ccco3)c(-c3ccco3)nc2c1	MrgX1 antag -5.6
COc1cc(CC(=O)Nc2ccccc2N2CCCCC2)cc(OC)c1OC	none
CCOc1ccc(N2C(=O)CC(N(CCc3ccc(OC)cc3)C(=O)/C=C/C(=O)O)C2=O)cc1 (stereo not given)	none
COc1ccc([N+](=O)[O-])cc1NC(=O)CSc1nc(C)c(C)c(C)n1	MrgX1 antag -4.54
O=C(Nc1ccon1)c1cc2ccccc2oc1=O	none
O=[N+]([O-])c1ccc(Sc2cccc[n+]2[O-])c2nonc12	RGS4 pot -8.4 (no result: MrgX1 antag, MrgX1 allo act, MrgX1 agonist)
CC(C)C(O)(C#CCN1CCCCC1)C(C)C	none
COc1ccc(NC2CCCN(C(=O)c3cc4ncccn4n3)C2)cc1 (stereo not given)	none
Cc1cccc(NC(=O)C(=O)C2C(=O)Nc3ccccc32)c1 (stereo not given)	none
CC(=O)Nc1ccc(S(=O)(=O)NCc2ccc(C(=O)NCCN3CCCCCC3)cc2)cc1	MrgX1 antag -9.4
Cc1cccc(/C(N)=N/OC(=O)COc2ccc(Cl)cc2)c1	none
COc1ccccc1OCC(O)Cn1c(=N)n(Cc2ccccc2)c2ccccc21 (stereo not given)	none
COC(=O)c1cc2occc2n1Cc1nc(-c2ccccc2Cl)oc1C	RGS4 pot -7.5
COCC(=O)NNC(=S)Nc1cccc(C)c1C	MrgX1 antag -5.1
COC(=O)C1=C(C)N=C2SCCC(=O)N2C1/C=C/c1ccccc1 (stereo not given)	RGS4 pot -7.42
CCc1ccc(N2CC(C(=O)N/N=C/c3ccccc3OC)CC2=O)cc1 (stereo not given)	none
COCCCn1c(=O)c2ccccc2n(Cc2cccc(C)c2)c1=O	none
CCOc1ccc(C(C(=O)NC2CCCC2)N(Cc2ccccc2)C(=O)c2nsc(Cl)c2Cl)cc1 (stereo not given)	RGS4 pot -7.2
COc1ccc(CNC(=O)C(c2ccc(C)cc2)N(Cc2cccs2)C(=O)c2ccc3c(c2)OCCO3)cc1 (stereo not given)	RGS4 pot -7.5
CCOc1ccccc1NC(=O)C1(S(=O)(=O)c2ccc(Cl)cc2)CC1	RGS4 pot -7
Cc1ccc(S(=O)(=O)NCCC(=O)OCC(=O)N(Cc2ccccc2)C(C)(C)C)cc1	none
Cc1c(C2C(C#N)=C(N)N(c3cccc([N+](=O)[O-])c3)C3=C2C(=O)CCC3)cnn1C (stereo not given)	none
CS(=O)(=O)N(CC(=O)Nc1ccc(F)c(F)c1)c1cccc([N+](=O)[O-])c1	MrgX1 allo act 8.5
CCSc1nnc(NC(=O)COc2ccccc2[N+](=O)[O-])s1	MrgX1 allo act 8.6
CCOC(=O)c1nn(-c2ccccc2)c(=O)cc1OCC(=O)Nc1ccccc1OCC	none
COc1ccccc1NC1=C(Cl)C(=O)N(C2CCCCC2)C1=O	MrgX1 allo act 7.6
COc1ccc(N2C(=O)C(Cl)=C(NCc3ccccc3)C2=O)cc1	none
O=C(COc1ccc([N+](=O)[O-])cc1Cl)NCCc1ccccc1	MrgX1 allo act 9
CSc1ccc(S(=O)(=O)NCC(=O)OCC(=O)N2CCCC2=O)cc1[N+](=O)[O-]	none
O=S(=O)(Nc1ncccn1)c1ccc(NC(=S)Nc2cccc(Cl)c2)cc1	none
Cc1nn(Cc2ccc(C(=O)NN)o2)c(C)c1Cl	none
CCCC(C)NS(=O)(=O)c1ccc(OC)c(C)c1 (stereo not given)	none
CC(C)(C)C1CCc2c(C(=O)NNC(=O)/C=C/C(=O)O)csc2C1 (stereo not given)	MrgX1 antag -6.4
C#CCOCCOCCOCCNc1nc(N2CCN(C(=O)CCCCCCCCCCNC(=O)[C@@H](CCC(=O)O)n3cc(CCCCCN)nn3)CC2)nc(N2CCN(C(=O)CCCCCCCCCCNC(=O)[C@H](CCCCN)n3cc(C[C@@H](C)CC)nn3)CC2)n1	MrgX1 agonist 70 (no result: RGS4 inh, RGS4 pot)
COc1ccc(NC(=O)CSc2nc(SC)ns2)cc1	none
CC(C)(C)c1cc(C(=O)NNC(=O)Nc2ccccc2)n(Cc2ccccc2)n1	MrgX1 antag -4.9
c1cc2c3c(cccc3c1)C(N1CCCCC1)=N2	none
CC(C)NC(=O)c1cc2cc(Br)ccc2oc1=O	none
CCOC(=O)C(NCCc1ccccc1)(NC(=O)CC)C(F)(F)F (stereo not given)	none
